Converted amounts (≈) assume the structure as drawn. The source made the active and inactive calls. The rule behind the calls is not given here.
What was measured:
BT-549 [1] = test: Cytotoxicity against human BT549 cells at 100 ug/ml […] by MTT assay; format: cell-based
Rattus norvegicus [2] = test: Antiinflammatory activity in albino rat assessed as inhibition of carrageenan-induced paw edema at 100 mg/kg, po administered 1 hr prior to carrageenan-challenge measured after 3 hrs relative to control; format: functional
Outline: (§1)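 Charles Foster albino rats of either sex (150–200 g, pregnant females excluded), six per group, dosed orally; 1 h later 0.2 mL of 1% carrageenan in 0.9% NaCl injected into right hind paw subplantar tissue. Paw volume read by plethysmometer at injection and 3 h later. Control group received carrageenan only. % inhibition = 1–Dt/Dc×100. Mean ± S.D.; one-way ANOVA with Tukey's test.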

HeLa [3] = test: Cytotoxicity against human HeLa cells at 100 ug/ml […] by MTT assay; format: cell-based
COLO 205 [4] = test: Induction of apoptosis in human COLO205 cells assessed as late apoptotic cells at IC50 after 48 hrs by acridine orange-ethidium bromide staining assay; format: functional, cell-based
Outline: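 COLO-205 cells seeded at 10⁵ cells/ml, grown 24 h, then treated at IC₅₀ dose for 48 h. Floating and trypsinized adherent cells pooled, spun at 129 g for 5 min and washed in PBS. Stained with 1:1 acridine orange/ethidium bromide and viewed by fluorescence microscopy at 400x (green viable, orange-red apoptotic).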

[5] = Antitumor activity against mouse EAC […] Swiss albino mouse assessed as change in body weight at 100 mg/kg, ip administered everyday from day 10 to day 14 measured on day 12 (reference value: 22.03 +/- 1.67%); format: functional, Ehrlich; settings: route intraperitoneal
[6] = Antitumor activity against mouse EAC […] Swiss albino mouse assessed as change in body weight at 100 mg/kg, ip administered on day 10 measured on day 15 (reference value: 22.03 +/- 1.67%); format: functional, Ehrlich; settings: route intraperitoneal
BT-549 [7] = test: Cytotoxicity against human BT549 cells after 24 hrs by MTT assay; format: functional, cell-based; settings: BT-549, 24 h
ACHN = test: Cytotoxicity against human ACHN cells […] by MTT assay; format: functional, cell-based
COLO 205 [8] = test: Inhibition of NF-kappaB in human COLO205 cells assessed as Bcl-2 down regulation at IC50 after 48 hrs by RT-PCR analysis; format: cell-based
Outline: (§2)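 About 4x10⁶ COLO-205 cells/well treated at IC₅₀ dose for 48 h. Total RNA extracted with TRI Reagent and quantified. Bcl-2 and Bax measured by RT-PCR against GAPDH (40 cycles: 94 °C, 55 °C, 72 °C). Products run on 1.5% agarose gel and quantified by band densitometry.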

COLO 205 [9] = test: Induction of apoptosis in human COLO205 cells assessed as karyopyknosis at IC50 after 48 hrs by Hoechst 33258 staining-based inverted microscopic analysis; format: functional, cell-based
Outline: (§3)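 COLO-205 cells seeded at 10⁵ cells/ml and grown to 70-80% confluency. Treated at IC₅₀ dose for 48 h. Fixed in 4% formaldehyde for 30 min at room temperature, stained with Hoechst 33258 for 15 min, washed three times with PBS. Imaged by inverted fluorescence microscope (excitation 340-380 nm, emission 465 nm) at 400x and scored for nuclear morphology.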

COLO 205 [10] = test: Induction of apoptosis in human COLO205 cells assessed as zeiosis at IC50 after 48 hrs by Hoechst 33258 staining-based inverted microscopic analysis; format: functional, cell-based; outline: as §3
COLO 205 [11] = test: Induction of apoptosis in human COLO205 cells assessed as nuclear fragmentation at IC50 after 48 hrs by Hoechst 33258 staining-based inverted microscopic analysis; format: functional, cell-based; outline: as §3
[12] = Antitumor activity against mouse EAC […] Swiss albino mouse assessed as increase in life span at 100 mg/kg, ip relative to vehicle-treated control; format: functional, Ehrlich; settings: route intraperitoneal
Outline: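 Female Swiss albino mice (6–8 weeks), six per group, inoculated i.p. on day 0 with 1×10⁶ viable EAC cells from donor ascites. Drug suspended in 0.25% CMC, given i.p. at 0.1 ml/10 g on days 10–14. Survival was monitored twice daily for 44 days. ILS(%) = [(MST treated/MST control) − 1]×100, where MST is total days survived divided by the number of animals.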

HeLa [13] = test: Cytotoxicity against human HeLa cells after 24 hrs by MTT assay; format: functional, cell-based
COLO 205 [14] = test: Cytotoxicity against human COLO205 cells […] by MTT assay; format: functional, cell-based
COLO 205 [15] = test: Inhibition of NF-kappaB in human COLO205 cells assessed as Bax up-regulation at IC50 after 48 hrs by RT-PCR analysis; format: cell-based; outline: as §2
Rattus norvegicus [16] = test: Antiinflammatory activity in albino rat assessed as inhibition of carrageenan-induced paw edema at 10 mg/kg, po administered 1 hr prior to carrageenan-challenge measured after 3 hrs relative to control; format: functional; outline: as §1

Row | Structure (SMILES) | Activity (BT-549 [1]) [%] | inhibition in vivo at 100 mg/kg (Rattus norvegicus [2]) [%] | Activity (HeLa [3]) [%] | other results
1 | Cc1ccc(C2SCC(=O)N2c2ccc3c(C)cc(=O)[nH]c3c2)o1 (centres undefined) | 31.114 | 10.1 | 27.453 | –
2 | Cc1cc(=O)[nH]c2cc(N3C(=O)CSC3c3ccccn3)ccc12 (centres undefined) | 18.028 | 7.5 | 20 | –
3 | COc1ccc(C2SCC(=O)N2c2ccc3c(C)cc(=O)[nH]c3c2)cc1OC (centres undefined) | 31.737 | 20.6 | 30.492 | –
4 | Cc1cc(=O)[nH]c2cc(N3C(=O)CSC3c3ccccc3)ccc12 (centres undefined) | 71.578 | 17.8 | 74.85 | Activity (COLO 205 [4]): Active; Activity [5]: 10.65%; Activity [6]: 5.93%; IC50 (BT-549 [7]): 39.3 µg/mL (≈ 117 µM); IC50 (ACHN): 78.9 µg/mL (≈ 234 µM); inhibition (COLO 205 [8]): Active; Activity (COLO 205 [9]): Active; Activity (COLO 205 [10]): Active; Activity (COLO 205 [11]): Active; Activity [12]: 60.57%; MST [12]: 29.16 days; IC50 (HeLa [13]): 35.1 µg/mL (≈ 104 µM); IC50 (COLO 205 [14]): 31.4 µg/mL (≈ 93.3 µM); inhibition (COLO 205 [15]): Active
5 | Cc1cc(=O)[nH]c2cc(N3C(=O)CSC3c3cccc(Cl)c3)ccc12 (centres undefined) | 44.849 | 23.3 | 44.158 | –
6 | Cc1cc(=O)[nH]c2cc(N3C(=O)CSC3c3cccc(Br)c3)ccc12 (centres undefined) | 40.062 | 22.7 | 56.633 | –
7 | COc1ccc2c(c1)c(CC(=O)O)c(C)n2C(=O)c1ccc(Cl)cc1 [INDOMETHACIN] | – | – | – | inhibition in vivo at 10 mg/kg (Rattus norvegicus [16]): 33.2%
8 | Cc1ccc(C2SCC(=O)N2c2ccc3c(C)cc(=O)[nH]c3c2)s1 (centres undefined) | 22.023 | 15.8 | 31.485 | –
9 | Cc1cc(=O)[nH]c2cc(N3C(=O)CSC3c3ccc(O)cc3)ccc12 (centres undefined) | 42.143 | 22.9 | 68.91 | –
10 | Cc1cc(=O)[nH]c2cc(N3C(=O)CSC3c3ccc(Br)cc3)ccc12 (centres undefined) | 42.663 | 12.4 | 65.742 | –
11 | Cc1cc(=O)[nH]c2cc(N3C(=O)CSC3/C=C/c3ccccc3)ccc12 (centres undefined) | 38.837 | 20.8 | 42.057 | –
12 | Cc1cc(=O)[nH]c2cc(N3C(=O)CSC3c3cccs3)ccc12 (centres undefined) | 63.163 | 18.6 | 83.762 | Activity (COLO 205 [4]): Active; Activity [5]: 6.66%; Activity [6]: 3.86%; IC50 (BT-549 [7]): 43 µg/mL (≈ 126 µM); IC50 (ACHN): 44.7 µg/mL (≈ 131 µM); inhibition (COLO 205 [8]): Active; Activity (COLO 205 [9]): Active; Activity (COLO 205 [10]): Active; Activity (COLO 205 [11]): Active; Activity [12]: 77.09%; MST [12]: 32.16 days; IC50 (HeLa [13]): 27.1 µg/mL (≈ 79 µM); IC50 (COLO 205 [14]): 20.7 µg/mL (≈ 60.6 µM); inhibition (COLO 205 [15]): Active
13 | Cc1cc(=O)[nH]c2cc(N3C(=O)CSC3c3cccnc3)ccc12 (centres undefined) | 29.032 | 6.81 | 34.851 | –
14 | Cc1cc(=O)[nH]c2cc(N3C(=O)CSC3N3CCCCC3)ccc12 (centres undefined) | 31.949 | 2.77 | 29.394 | –
15 | Cc1cc(=O)[nH]c2cc(N3C(=O)CSC3c3ccccc3F)ccc12 (centres undefined) | 40.062 | 20.4 | 59.6 | –
16 | Cc1cc(=O)[nH]c2cc(N3C(=O)CSC3c3ccc(Cl)cc3)ccc12 (centres undefined) | 46.201 | 13 | 20.198 | –

— ChEMBL document CHEMBL2375332, “Novel quinolone substituted thiazolidin-4-ones as anti-inflammatory, anticancer agents: design, synthesis and biological screening” (Eur J Med Chem, 2013)
